Experimental findings from ChEMBL document CHEMBL3352261, “Discovery of inhibitors of the mitotic kinase TTK based on N-(3-(3-sulfamoylphenyl)-1H-indazol-5-yl)-acetamides and carboxamides” (Bioorg Med Chem, 2014) are described below.

SMILES strings stand for the structures. Bounds are passed on as bounds.

Series [1] has as its target Cytochrome P450 3A4 (Homo sapiens, UniProt P08684). Kind of series: Inhibition of CYP3A4 in supersomes (unknown origin) using Dibenzylfluorescein as substrate after 10 mins. The class given is ADME.
The subject of series [2] is A549. Kind of series: Growth inhibition of human A549 cells after 5 days by SRB assay. The class given is functional. The settings on record: A549, 120 h. (In general: The SRB assay estimates cell density from bound dye.)
The target in series [3] is Serine/threonine-protein kinase PLK3 (Homo sapiens, UniProt Q9H4B4). The series can be described thus: Inhibition of PLK3 (unknown origin) by FRET-based homogenous assay.
Serine/threonine-protein kinase PLK3, sequence (Q9H4B4 whole entry): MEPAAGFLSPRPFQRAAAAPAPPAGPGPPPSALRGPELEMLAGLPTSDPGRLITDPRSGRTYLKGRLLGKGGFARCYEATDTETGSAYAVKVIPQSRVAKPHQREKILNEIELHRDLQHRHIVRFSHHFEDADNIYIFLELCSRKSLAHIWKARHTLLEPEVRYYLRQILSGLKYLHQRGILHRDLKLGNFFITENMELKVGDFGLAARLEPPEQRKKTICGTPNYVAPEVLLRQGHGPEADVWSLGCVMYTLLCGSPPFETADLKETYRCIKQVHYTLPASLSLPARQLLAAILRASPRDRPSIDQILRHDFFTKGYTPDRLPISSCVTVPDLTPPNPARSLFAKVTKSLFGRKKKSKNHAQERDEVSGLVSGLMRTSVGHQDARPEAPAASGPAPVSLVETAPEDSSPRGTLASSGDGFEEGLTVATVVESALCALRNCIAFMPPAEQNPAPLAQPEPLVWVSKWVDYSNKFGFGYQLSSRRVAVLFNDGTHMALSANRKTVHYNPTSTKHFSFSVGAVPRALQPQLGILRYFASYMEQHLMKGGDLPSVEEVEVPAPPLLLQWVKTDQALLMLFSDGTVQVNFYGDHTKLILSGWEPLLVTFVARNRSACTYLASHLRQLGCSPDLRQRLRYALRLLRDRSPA
Series [4] addresses T1, Dual specificity protein kinase TTK (Homo sapiens, UniProt P33981).
T1 sequence (P33981 whole entry): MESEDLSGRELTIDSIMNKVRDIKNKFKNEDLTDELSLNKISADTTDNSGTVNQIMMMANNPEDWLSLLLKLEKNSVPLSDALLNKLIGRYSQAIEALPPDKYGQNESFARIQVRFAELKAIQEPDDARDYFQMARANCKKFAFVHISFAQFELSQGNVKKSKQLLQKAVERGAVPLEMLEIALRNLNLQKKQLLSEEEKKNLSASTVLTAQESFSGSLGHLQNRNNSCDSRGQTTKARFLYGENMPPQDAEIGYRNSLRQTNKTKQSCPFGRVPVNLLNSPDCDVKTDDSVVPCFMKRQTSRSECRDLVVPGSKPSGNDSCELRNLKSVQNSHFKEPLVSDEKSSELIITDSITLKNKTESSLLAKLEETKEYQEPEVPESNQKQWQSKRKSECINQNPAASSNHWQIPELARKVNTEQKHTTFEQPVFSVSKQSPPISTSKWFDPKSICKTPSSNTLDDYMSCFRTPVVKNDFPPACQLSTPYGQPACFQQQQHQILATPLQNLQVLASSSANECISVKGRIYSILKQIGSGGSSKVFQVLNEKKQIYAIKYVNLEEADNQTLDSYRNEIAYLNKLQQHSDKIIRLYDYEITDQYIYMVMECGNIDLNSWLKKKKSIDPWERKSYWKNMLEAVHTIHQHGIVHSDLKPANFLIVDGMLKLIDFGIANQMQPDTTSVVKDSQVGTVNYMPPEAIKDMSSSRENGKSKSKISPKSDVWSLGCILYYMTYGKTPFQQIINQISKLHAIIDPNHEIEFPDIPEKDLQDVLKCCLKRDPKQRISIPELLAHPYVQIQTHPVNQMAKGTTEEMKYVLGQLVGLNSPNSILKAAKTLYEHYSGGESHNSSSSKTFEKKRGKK
The series can be described thus: Inhibition of TTK in human HCT116 cells assessed as phosphorylation of histone H3 at Ser10 residue after 4 hrs by immunoassay. The class given is cell-based, HCT-116.

In series [5] the target is T1, Dual specificity protein kinase TTK. The series can be described thus: Inhibition of SUMO-tagged human TTK (1-275 residues) compound pre-incubated for 15 mins prior ATP addition by MBP-based assay.
The target of series [6] is Serine/threonine-protein kinase PLK2 (Homo sapiens, UniProt Q9NYY3). Kind of series: Inhibition of PLK2 (unknown origin) by FRET-based homogenous assay.
Serine/threonine-protein kinase PLK2, sequence (Q9NYY3 whole entry): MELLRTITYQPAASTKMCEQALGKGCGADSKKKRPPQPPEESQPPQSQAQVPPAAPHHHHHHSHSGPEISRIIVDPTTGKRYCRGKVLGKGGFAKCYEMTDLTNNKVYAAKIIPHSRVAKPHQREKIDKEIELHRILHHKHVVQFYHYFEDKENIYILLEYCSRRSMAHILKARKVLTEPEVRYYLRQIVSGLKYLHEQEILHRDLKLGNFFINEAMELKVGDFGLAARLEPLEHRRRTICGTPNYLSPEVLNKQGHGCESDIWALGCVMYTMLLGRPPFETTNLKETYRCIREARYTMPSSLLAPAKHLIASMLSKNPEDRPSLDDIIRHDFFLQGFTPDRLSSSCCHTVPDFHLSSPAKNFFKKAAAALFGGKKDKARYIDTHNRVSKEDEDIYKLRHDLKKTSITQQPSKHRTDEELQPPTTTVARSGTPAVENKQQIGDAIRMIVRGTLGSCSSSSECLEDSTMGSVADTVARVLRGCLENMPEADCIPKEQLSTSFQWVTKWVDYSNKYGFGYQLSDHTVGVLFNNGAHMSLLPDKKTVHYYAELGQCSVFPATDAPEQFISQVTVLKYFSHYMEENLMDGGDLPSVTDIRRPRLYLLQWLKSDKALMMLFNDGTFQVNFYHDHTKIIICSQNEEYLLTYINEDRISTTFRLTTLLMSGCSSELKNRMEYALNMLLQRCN
Series [7] in a line: AUC in SCID mouse at 25 mg/kg, ip. The class given is ADME, organism-based. Also noted: dose 25 mg/kg, route intraperitoneal. The settings on record: plasma. The essentials: (§1)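 Mice were dosed at 25 mg/kg by the IP or the PO route. Drug levels were measured in plasma, and Cmax (µg/mL) and AUC (µg h/mL) were derived for each route.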
Series [8] deals with Mus musculus. The series can be described thus: Toxicity in SCID mouse assessed as body weight loss at 12.5 mg/kg, ip qd for 18 days. The class given is organism-based. Also noted: dose 12.5 mg/kg, route intraperitoneal. The settings on record: in vivo, 432 h. Put shortly: (§2)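 Mice bore HCT116 tumour xenografts. Arms were dosed IP at 12.5 or 25 mg/kg QD, or at 12.5 mg/kg BID. The reference arm received 5-fluorouracil IP at 15 mg/kg daily. Tumour volume was compared with a negative control group to give percent tumour growth inhibition. Body weight was monitored in all arms.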

Series [9] concerns HCT-116. Kind of series: Antitumor activity against human HCT116 cells xenografted in SCID mouse assessed as tumor growth inhibition administered ip qd for 18 days. The class given is functional, organism-based. The essentials: as §2
In general terms: A xenograft is tissue or cells of one species grown in another, often human tumour cells in immunodeficient mice.

A short description of series [10]: Antitumor activity against human HCT116 cells xenografted in SCID mouse assessed as tumor growth inhibition at 12.5 mg/kg, ip bid for 18 days. The class given is functional. The settings on record: HCT-116, ip, 432 h, route intraperitoneal, read-out: TGI. The essentials: as §2
Series [11] can be described thus: Antitumor activity against human HCT116 cells xenografted in SCID mouse assessed as tumor growth inhibition at 12.5 mg/kg, ip qd for 18 days. The class given is functional. The settings on record: HCT-116, ip, 432 h, route intraperitoneal, read-out: TGI. The essentials:
as §2

Series [12] can be described thus: Cmax in SCID mouse at 25 mg/kg, po. The class given is ADME, organism-based. Also noted: dose 25 mg/kg, route oral. The settings on record: in vivo. Put shortly: as §1
The subject of series [13] is Mus musculus. The series can be described thus: Toxicity in SCID mouse assessed as mortality at 25 mg/kg, ip bid for 18 days. Also noted: dose 25 mg/kg, route intraperitoneal. The settings on record: in vivo, 432 h. The class given is organism-based.
For series [14], the system named is Mus musculus. The series can be described thus: Toxicity in SCID mouse assessed as body weight loss at 15 mg/kg, ip qd for 5 days. Also noted: dose 15 mg/kg, route intraperitoneal. The settings on record: in vivo, 120 h. The class given is organism-based. The essentials: as §2
Series [15] can be described thus: Antitumor activity against human HCT116 cells xenografted in SCID mouse assessed as tumor growth inhibition at 25 mg/kg, ip qd for 18 days. The class given is functional. The settings on record: HCT-116, ip, 432 h, route intraperitoneal, read-out: TGI. The essentials:
as §2

A short description of series [16]: Cmax in SCID mouse at 25 mg/kg, ip. The class given is ADME, organism-based. Also noted: dose 25 mg/kg, route intraperitoneal. The settings on record: in vivo. Put shortly: as §1
Series [17] can be described thus: AUC in SCID mouse at 25 mg/kg, po. The class given is ADME, organism-based. Also noted: dose 25 mg/kg, route oral. The settings on record: plasma. The essentials:
as §1

In series [18] the test system is Mus musculus. The series can be described thus: Toxicity in SCID mouse assessed as body weight loss at 12.5 mg/kg, ip bid for 18 days. The class given is organism-based. Also noted: dose 12.5 mg/kg, route intraperitoneal. The settings on record: in vivo, 432 h. Put shortly:
as §2

Cytochrome P450 3A4, sequence (P08684 whole entry): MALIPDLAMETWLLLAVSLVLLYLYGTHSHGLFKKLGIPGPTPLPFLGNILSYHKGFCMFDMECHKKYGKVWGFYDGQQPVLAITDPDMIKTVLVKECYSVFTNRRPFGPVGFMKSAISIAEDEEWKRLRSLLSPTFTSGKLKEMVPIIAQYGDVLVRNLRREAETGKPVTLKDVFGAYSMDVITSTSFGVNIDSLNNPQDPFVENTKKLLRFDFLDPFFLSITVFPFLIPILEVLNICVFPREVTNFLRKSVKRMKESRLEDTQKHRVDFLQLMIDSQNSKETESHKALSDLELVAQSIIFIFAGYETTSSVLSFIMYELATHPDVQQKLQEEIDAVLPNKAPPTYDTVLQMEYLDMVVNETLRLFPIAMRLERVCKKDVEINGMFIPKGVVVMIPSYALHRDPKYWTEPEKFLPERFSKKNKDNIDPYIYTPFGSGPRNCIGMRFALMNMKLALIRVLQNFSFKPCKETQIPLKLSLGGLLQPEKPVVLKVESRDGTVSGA

As usually defined, the IC50 is the point on the concentration scale where inhibition reaches its midpoint. Usually GI50 stands for the concentration that inhibits growth by half. A lower GI50 goes with greater sensitivity of the cells. In general, EC50 refers to the midpoint of the concentration-response curve. Regarding `NS(=O)(=O)c1cccc(-c2n[nH]c3ccc(NC(=O)C(c4ccsc4)N4CCCC4)cc23)c1` (racemic), the IC50 in [1] was above 1000 nM; in [3], above 50 µM; in series [5] it was 2.9 nM; in series [6], 10 µM. The same molecule came in with a concentration for 50% growth inhibition (GI50) in series [2] of 90 nM. For the same molecule, in series [4], the EC50 is 420 nM.
The term AUC denotes the area under the concentration-time curve, a measure of exposure. Read a high AUC as high exposure. One may read the Cmax as the highest concentration seen after dosing. Take `CCc1ccccc1C(C(=O)Nc1ccc2[nH]nc(-c3cccc(S(N)(=O)=O)c3)c2c1)N(C)C` (racemic): the values for the IC50 in series [1] and in series [5] were 2900 nM and 3.6 nM, respectively. For the same molecule, the AUC in series [7] came out at 3000 ng·h/mL; in [17], 140 ng·h/mL. Besides, the Activity entry was “Non-toxic” in series [8], “Toxic” in series [13], “Non-toxic” in series [14] and “Non-toxic” in [18]. In addition, the TGI result in [9] is “Dose-dependent effect”. This molecule gave a GI50 in series [2] of 160 nM. For the same molecule, the results for the inhibition in vivo at 12.5 mg/kg in series [10] and in series [11] were 46% and 10%, respectively. In addition, in [4], the EC50 stood at 520 nM. Also, the Cmax in series [12] was found to be 130 ng/mL; in series [16] it was 4800 ng/mL. In addition, the inhibition in vivo at 25 mg/kg in series [15] stood at 66%.
